Columns and labels:
[1] = target: T1, ATP-dependent translocase ABCB1 (Homo sapiens, UniProt P08183); assay: Inhibition of human MDR1 expressed in mouse NIH-3T3 cells assessed as daunomycin efflux after 30 mins by flow cytometry; assay type: cell-based, NIH3T3
Method in brief: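 MDR1-G185-transfected NIH-3T3 cells in log phase were seeded 24 h beforehand at 10^5 cells/well. They were incubated 30 min at 37 °C in DMEM + 10% iFBS with 2 µM daunomycin and varied sesquiterpene concentrations, washed in ice-cold PBS, trypsinized, and read for single-cell fluorescence by flow cytometry.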

[2] = target: T2, MDR1 (ABCB1, P-glycoprotein) (Homo sapiens, UniProt P08183); assay: (§1) Inhibition of human MDR1 expressed in mouse NIH-3T3 cells assessed as daunomycin efflux at 10 uM after 30 mins by flow cytometry; assay type: cell-based, NIH3T3; settings: mouse NIH-3T3 cells expressing human MDR1, probe daunomycin
T2 sequence (P08183 whole entry): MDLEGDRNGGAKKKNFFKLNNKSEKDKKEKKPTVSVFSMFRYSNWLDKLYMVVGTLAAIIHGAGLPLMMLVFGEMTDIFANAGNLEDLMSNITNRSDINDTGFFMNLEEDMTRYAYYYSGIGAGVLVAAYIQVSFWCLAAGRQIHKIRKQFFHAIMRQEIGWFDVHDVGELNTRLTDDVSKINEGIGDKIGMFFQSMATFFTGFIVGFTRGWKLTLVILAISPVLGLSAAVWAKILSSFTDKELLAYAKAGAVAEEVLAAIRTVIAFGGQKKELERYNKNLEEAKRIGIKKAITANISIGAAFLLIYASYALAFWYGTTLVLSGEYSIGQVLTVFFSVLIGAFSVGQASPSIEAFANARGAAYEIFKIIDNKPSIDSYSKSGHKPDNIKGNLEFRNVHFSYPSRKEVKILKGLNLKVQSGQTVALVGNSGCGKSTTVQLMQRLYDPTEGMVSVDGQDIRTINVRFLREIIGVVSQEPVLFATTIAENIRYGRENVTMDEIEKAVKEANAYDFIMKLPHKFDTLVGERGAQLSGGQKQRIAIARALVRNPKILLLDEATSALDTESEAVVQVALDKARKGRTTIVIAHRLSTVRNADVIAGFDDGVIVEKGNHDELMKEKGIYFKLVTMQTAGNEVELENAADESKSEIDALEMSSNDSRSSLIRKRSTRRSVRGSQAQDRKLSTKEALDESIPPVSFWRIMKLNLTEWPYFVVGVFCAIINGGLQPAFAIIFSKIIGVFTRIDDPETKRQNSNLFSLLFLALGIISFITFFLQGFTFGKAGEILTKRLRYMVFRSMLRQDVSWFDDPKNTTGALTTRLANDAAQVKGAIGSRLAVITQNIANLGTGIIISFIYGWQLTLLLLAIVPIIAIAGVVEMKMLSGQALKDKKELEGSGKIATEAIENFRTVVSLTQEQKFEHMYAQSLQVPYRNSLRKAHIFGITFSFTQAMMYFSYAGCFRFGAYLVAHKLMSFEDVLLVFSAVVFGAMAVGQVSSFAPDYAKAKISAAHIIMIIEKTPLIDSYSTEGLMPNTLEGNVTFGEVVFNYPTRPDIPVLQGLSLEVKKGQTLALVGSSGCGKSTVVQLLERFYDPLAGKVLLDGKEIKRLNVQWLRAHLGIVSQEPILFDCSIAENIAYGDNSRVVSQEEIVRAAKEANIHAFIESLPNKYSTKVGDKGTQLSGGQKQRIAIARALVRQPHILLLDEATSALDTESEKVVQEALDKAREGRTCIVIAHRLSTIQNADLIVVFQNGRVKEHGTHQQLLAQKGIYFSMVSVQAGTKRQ

[3] = Intrinsic toxicity in wild type mouse NIH/3T3 cells assessed as cell growth at 10 uM relative to control; assay type: cell-based, NIH3T3; settings: wild type NIH/3T3 cells, read-out: Activity
Method in brief: (§2)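 Parental NIH-3T3 and MDR1-G185-transfected cells were cultured in DMEM with 10% heat-inactivated FBS, 2 mM L-glutamine and penicillin/streptomycin. Cells were exposed to 10 µM compound. Growth is reported as percent of untreated control. Mean ± S.D. of three independent experiments in triplicate.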

[4] = target: T2, MDR1 (ABCB1, P-glycoprotein); assay: Inhibition of human MDR1 expressed in mouse NIH-3T3 cells assessed as daunomycin efflux at 10 uM after 30 mins by flow cytometry relative to control; assay type: cell-based, NIH3T3; settings: mouse NIH-3T3 cells expressing human MDR1, probe daunomycin, read-out: Imax
Method in brief: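 Transfected MDR1-G185 NIH-3T3 cells were seeded 24 h prior at 10^5 cells/well. They were co-incubated 30 min at 37 °C in DMEM + 10% iFBS with 2 µM daunomycin and 10 µM sesquiterpene, then washed in ice-cold PBS, trypsinized and read by flow cytometry. Retention is expressed relative to 5 mM ortho-vanadate (100% Pgp inhibition). Mean ± S.D. of three independent experiments in triplicate.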

[5] = Intrinsic toxicity in mouse NIH/3T3 cells expressing human MDR1 assessed as cell growth at 10 uM relative to control; assay type: ADME, cell-based, NIH3T3; settings: read-out: Activity; method in brief: as §2
[6] = target: T1, ATP-dependent translocase ABCB1; assay: as §1; assay type: cell-based, NIH3T3; settings: nih3t3, 0.5 h, 10 µM

T1 sequence (P08183 whole entry): as above

Row | Ki [1] [nM] | inhibition at 0.5 h, 10 µM [2] [%] | inhibition at 0.5 h, 10 µM [4] [%] | inhibition (INH) [6] | Structure (SMILES) | viability at 10 µM [3] [%] | viability at 10 µM [5] [%]
1 | 340 | 70 | > 90 |  | CC(=O)OC[C@]12[C@@H](OC(=O)c3ccoc3)C[C@@H]3[C@@H](OC(=O)c4ccccc4)[C@]1(OC3(C)C)[C@@](C)(O)C[C@H](OC(=O)c1ccccc1)[C@@H]2OC(C)=O | 82.1 | 84.3
2 | 590 | 70 | > 90 |  | CC(=O)OC[C@]12[C@@H](OC(=O)c3ccoc3)C[C@@H]3[C@@H](OC(=O)c4ccccc4)[C@]1(OC3(C)C)[C@@](C)(O)C[C@H](OC(C)=O)[C@@H]2OC(C)=O | 92.4 | 87.8
3 |  |  |  | Active | CC(=O)OC[C@]12[C@@H](OC(=O)c3ccoc3)C[C@@H]3[C@@H](OC(=O)c4ccccc4)[C@]1(OC3(C)C)[C@@](C)(O)C[C@H](O)[C@@H]2OC(C)=O |  | 
4 | 470 | 70 | > 90 |  | CC(=O)OC[C@]12[C@@H](OC(=O)c3ccccc3)C[C@@H]3[C@@H](OC(=O)c4ccccc4)[C@]1(OC3(C)C)[C@@](C)(O)C[C@H](O)[C@@H]2OC(C)=O | 84.4 | 105
5 |  |  |  | Active | CC(=O)OC[C@]12[C@@H](OC(=O)c3ccoc3)C[C@@H]3[C@@H](OC(C)=O)[C@]1(OC3(C)C)[C@@](C)(O)C[C@H](OC(C)=O)[C@@H]2OC(C)=O |  | 
6 | 390 | 70 | > 90 |  | CC(=O)OC[C@]12[C@@H](OC(=O)c3ccccc3)C[C@@H]3[C@@H](OC(=O)c4ccccc4)[C@]1(OC3(C)C)[C@@](C)(O)C[C@H](OC(C)=O)[C@@H]2OC(C)=O | 76.7 | 77.2
7 | 510 | 70 | > 90 |  | CC(=O)OC[C@]12[C@@H](OC(=O)c3ccoc3)C[C@@H]3[C@@H](OC(=O)c4ccoc4)[C@]1(OC3(C)C)[C@@](C)(O)C[C@H](OC(C)=O)[C@@H]2OC(C)=O | 92 | 82.9
8 | 380 | 70 | > 90 |  | CC(=O)O[C@H]1[C@@H](OC(=O)c2ccccc2)C[C@](C)(O)[C@]23OC(C)(C)[C@H](C[C@H](OC(=O)c4ccoc4)[C@]12C)[C@H]3OC(=O)c1ccccc1 | 108 | 98
9 |  |  |  | Active | CC(=O)O[C@H]1[C@H](OC(=O)c2ccoc2)[C@@]2(C)[C@@H](OC(=O)c3ccccc3)C[C@@H]3C[C@]2(OC3(C)C)[C@@](C)(O)[C@H]1OC(C)=O |  | 
10 | 640 | 70 | > 90 |  | CC(=O)O[C@@H]1[C@H](OC(C)=O)[C@@H](C)[C@@]23C[C@@H](C[C@H](OC(=O)c4ccccc4)[C@]2(C)[C@H]1OC(=O)c1ccoc1)C(C)(C)O3 | 91.8 | 92.4
11 |  |  |  | Active | CC(=O)O[C@@H]1C[C@](C)(O)[C@@]23C[C@@H](C[C@H](OC(=O)c4ccccc4)[C@]2(C)[C@H]1OC(=O)c1ccoc1)C(C)(C)O3 |  | 
12 |  |  |  | Active | CC(=O)O[C@@H]1C[C@](C)(O)[C@@]23C[C@@H](C[C@H](OC(=O)c4ccoc4)[C@]2(C)[C@H]1OC(=O)c1ccoc1)C(C)(C)O3 |  | 
13 | 570 | 70 | > 90 |  | CC(=O)O[C@@H]1C[C@](C)(O)[C@@]23C[C@@H](C[C@H](OC(=O)/C=C/c4ccccc4)[C@]2(C)[C@H]1OC(=O)c1ccoc1)C(C)(C)O3 | 86 | 100
14 |  |  |  | Active | CC(=O)O[C@@H]1C[C@@H](C)[C@@]23C[C@@H](C[C@H](OC(=O)c4ccccc4)[C@]2(C)[C@H]1OC(=O)c1ccoc1)C(C)(C)O3 |  | 
15 |  |  |  | Active | CC1(C)O[C@]23C[C@H]1C[C@H](OC(=O)c1ccccc1)[C@]2(C)[C@@H](OC(=O)c1ccoc1)CC[C@]3(C)O |  | 
16 |  |  |  | Active | CC(=O)OC[C@]12[C@@H](OC(=O)c3ccccc3)C[C@@H]3[C@@H](OC(C)=O)[C@]1(OC3(C)C)[C@@](C)(O)C[C@H](OC(C)=O)[C@@H]2OC(C)=O |  | 
17 |  |  |  |  | COc1ccc(CCN(C)CCCC(C#N)(c2ccc(OC)c(OC)c2)C(C)C)cc1OC (centres undefined) |  | 79.2

From ChEMBL document CHEMBL1828513, “Overcoming human P-glycoprotein-dependent multidrug resistance with novel dihydro-β-agarofuran sesquiterpenes” (Eur J Med Chem, 2011)
